Source: ChEMBL document CHEMBL4765235, “Discovery of N-[Bis(4-methoxyphenyl)methyl]-4-hydroxy-2-(pyridazin-3-yl)pyrimidine-5-carboxamide (MK-8617), an Orally Active Pan-Inhibitor of Hypoxia-Inducible Factor Prolyl Hydroxylase 1-3 (HIF PHD1-3) for the Treatment of Anemia” (J Med Chem, 2016)
Activity calls are given as the source filed them. The rule behind the calls is not given here.

Legend:
[1] = Cmax in rhesus monkey at 1 mg/kg, po or 0.5 mg/kg, iv; format: ADME, organism-based, Macaca mulatta; parameters: dose 1 mg/kg; settings: in vivo
Summary of the method: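 Single-dose PK at 1 mg/kg po and 0.5 mg/kg iv. Mouse clearance is from blood; dog and rhesus clearance is from plasma. Mouse vehicle, both routes: DMSO:PEG400:water (5:40:55, v/v/v). Dog and monkey iv vehicle: PEG200:12%HPCD:water (30:12:58 v/v/v). Dog and monkey po vehicle: Imwitor:Tween (1:1 w/w).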

[2] = molecular target: Prolyl hydroxylase EGLN2 (Homo sapiens, UniProt Q96KS0); experiment: Inhibition of FLAG-tagged full-length HIF-PHD1 (unknown origin) expressed in baculovirus infected Sf9 cells using 2-oxoglutarate and HIF1alpha biotinyl-DLDLEMLAPYIPMDDDFQL as peptide substrates preincubated for 30 mins followed by substrate addition and measured after 2 hrs by LANCE assay
[3] = In vivo inhibition of HIF-PHD2 in C57BL/6 mouse assessed as serum erythropoietin level at 15 mg/kg, iv measured after 4 hrs; format: functional
Summary of the method: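 Mouse pharmacodynamic EPO assay (MoPED). Compound dosed iv; serum EPO measured 4 hr after dosing and reported in pg/mL. Minimum effective dose is the lowest dose giving EPO elevation.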

[4] = Metabolic stability in human liver microsomes assessed as metabolic turnover at 10 uM measured after 60 mins in presence of NADPH; format: ADME, Microsome; settings: read-out: Drug metabolism
[5] = Cmax in Sprague-Dawley rat at 15 mg/kg, po administered as single dose measured at 6 hrs; format: ADME, organism-based; parameters: route oral, time 6 hrs, dose 15 mg/kg; settings: in vivo
[6] = Toxicity in Sprague-Dawley rat assessed as change in hemoglobin levels at 15 mg/kg, po QD administered for 4 weeks and measured post last dose; format: organism-based; settings: in vivo, 672 h
[7] = species on record: Rattus norvegicus; settings: Sprague-Dawley, dose 15.0 mg/kg

Prolyl hydroxylase EGLN2, sequence (Q96KS0 whole entry): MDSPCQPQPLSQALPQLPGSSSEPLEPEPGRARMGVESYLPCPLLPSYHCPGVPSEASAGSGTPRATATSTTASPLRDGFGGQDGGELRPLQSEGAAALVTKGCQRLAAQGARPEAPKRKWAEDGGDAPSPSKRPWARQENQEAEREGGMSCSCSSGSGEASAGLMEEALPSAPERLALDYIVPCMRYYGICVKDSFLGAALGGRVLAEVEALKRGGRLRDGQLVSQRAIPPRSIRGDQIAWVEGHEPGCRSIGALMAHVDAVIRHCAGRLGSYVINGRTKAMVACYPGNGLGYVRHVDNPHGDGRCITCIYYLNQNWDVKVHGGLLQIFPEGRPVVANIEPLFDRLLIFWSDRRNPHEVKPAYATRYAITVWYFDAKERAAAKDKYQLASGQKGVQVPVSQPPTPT

Cmax [1]: 17 µM
IC50 [2]: 1 nM
metabolised at 1 h, 10 µM [4]: 34%
Cmax [5]: 30 µM
SMILES: COc1ccc(C(NC(=O)c2cnc(-c3cccnn3)nc2O)c2ccc(OC)cc2)cc1
Activity [3]: 12000 pg/mL
Activity [6]: 7.6 g/dL
inhibition [7]: Active
